The source made the active and inactive calls. No cut-off for these calls is given here.
Assays:
[1] = tested on: Platelet; experiment: Induction of 1.4 x 10^-6 M PGH2-induced platelet aggregation in human platelet rich plasma at 10^-4 to 10^-6 M incubated for 1.5 mins at 37.5 degC
[2] = tested on: Platelet; experiment: Inhibition of 2 x 10^-6 M ADP-induced platelet aggregation in human platelet rich plasma at 10^-4 to 10^-6 M incubated for 1.5 mins at 37.5 degC; assay type: functional
Procedure, shortened: (§1)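 Human platelet-rich plasma incubated with test agent for 1.5 min at 37.5 °C, then aggregating agent added. Aggregation followed for 5 min turbidimetrically in a dual-channel aggregometer. Baseline (0%) was set with PRP. Full scale (100%) was set at the optical density of plasma treated with the aggregating agent alone. Agents were also checked for agonist activity at 10^-4 and 10^-6 M.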

[3] = tested on: Platelet; experiment: Induction of 9.5 x 10^-7 M 9,11 methanoepoxy-PGH2-induced platelet aggregation in human platelet rich plasma at 10^-4 to 10^-6 M incubated for 1.5 mins at 37.5 degC
[4] = tested on: Platelet; experiment: Induction of 8.2 x 10^-4 M arachidonic acid-induced platelet aggregation in human platelet rich plasma at 10^-4 to 10^-6 M incubated for 1.5 mins at 37.5 degC
[5] = tested on: Platelet; experiment: Inhibition of 8.2 x 10^-4 M arachidonic acid-induced platelet aggregation in human platelet rich plasma at 10^-4 M incubated for 1.5 mins at 37.5 degC; assay type: functional
Procedure, shortened: as §1

[6] = tested on: Platelet; experiment: Inhibition of 9.5 x 10^-7 M 9,11 methanoepoxy-PGH2-induced platelet aggregation in human platelet rich plasma at 10^-4 M incubated for 1.5 mins at 37.5 degC; assay type: functional
Procedure, shortened: as §1

[7] = tested on: Platelet; experiment: Inhibition of 2 x 10^-6 M ADP-induced platelet aggregation in human platelet rich plasma at 10^-4 M incubated for 1.5 mins at 37.5 degC; assay type: functional
Procedure, shortened: as §1

[8] = tested on: Platelet; experiment: Inhibition of 1.4 x 10^-6 M PGH2-induced platelet aggregation in human platelet rich plasma at 10^-4 M incubated for 1.5 mins at 37.5 degC; assay type: functional
Procedure, shortened: as §1

[9] = tested on: Platelet; experiment: Inhibition of 8.5 x 10^-7 M 9,11 methanoepoxy-PGH2-induced platelet aggregation in human platelet rich plasma incubated for 1.5 mins at 37.5 degC; assay type: functional; conditions: 0.025 h
[10] = target: T1, Thromboxane-A synthase (Homo sapiens, UniProt P24557); experiment: Inhibition of thromboxane synthetase in intact human platelet microsomes assessed as inhibition of [1-14C]PGH2 to [1-14C]TxA2
T1 sequence (P24557 whole entry): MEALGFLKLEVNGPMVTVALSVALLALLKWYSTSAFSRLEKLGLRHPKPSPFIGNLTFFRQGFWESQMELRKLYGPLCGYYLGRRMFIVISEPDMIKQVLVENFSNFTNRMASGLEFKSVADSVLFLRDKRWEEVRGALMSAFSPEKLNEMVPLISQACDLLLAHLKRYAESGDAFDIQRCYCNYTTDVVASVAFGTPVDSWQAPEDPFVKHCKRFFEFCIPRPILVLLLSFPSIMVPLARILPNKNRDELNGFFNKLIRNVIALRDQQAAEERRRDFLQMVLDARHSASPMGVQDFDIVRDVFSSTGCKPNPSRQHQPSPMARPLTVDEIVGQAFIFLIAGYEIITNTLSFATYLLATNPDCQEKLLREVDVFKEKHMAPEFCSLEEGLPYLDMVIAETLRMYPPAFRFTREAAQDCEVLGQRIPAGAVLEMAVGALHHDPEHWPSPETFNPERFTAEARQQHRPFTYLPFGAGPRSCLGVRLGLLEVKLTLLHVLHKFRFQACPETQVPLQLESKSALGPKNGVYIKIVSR

[11] = tested on: Platelet; experiment: Inhibition of TxA2-induced platelet aggregation in aspirinated human platelet at 10^-4 M incubated for 1.5 mins at 37.5 degC cells preincubated with PGH2 for 15 secs; assay type: functional, cell-based
Procedure, shortened: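 TxA2 was generated by stirring human platelet microsomes (0.1 mL, 1.9 mg protein/mL) with PGH2 at 37.5 °C for 15 s. The methods give PGH2 as 10^-4 M; the legend gives it as 1.4 nmol. Aspirinated PRP (0.9 mL), preincubated 1.5 min with inhibitor, was then added. Aggregation was monitored for 5 min. Boiled microsomes served as control.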

[12] = tested on: Platelet; experiment: Effect on arachidonic acid metabolism in washed human platelet assessed as HETE level at 10^-4 M by GC-MS analysis (reference value: 23 nmol); assay type: functional
[13] = tested on: Platelet; experiment: Inhibition of 8.3 x 10^-4 M arachidonic acid-induced platelet aggregation in human platelet rich plasma incubated for 1.5 mins at 37.5 degC; assay type: functional; conditions: 0.025 h
[14] = tested on: Platelet; experiment: Effect on arachidonic acid metabolism in washed human platelet assessed as TxB2 level at 10^-4 M by GC-MS analysis (reference value: 14 nmol); assay type: functional

Compound | induction [1] | inhibition [2] | induction of platelet aggregation [3] | induction of platelet aggregation [4] | inhibition (INH) [5] | inhibition (INH) [6] | inhibition (INH) [7] | inhibition (INH) [8] | IC50 [9] | IC50 [10] | inhibition [11] | Activity [12] | IC50 [13] | Activity [14]
CCOC(=O)N1[C@H]2C[C@@H]([C@H](CCCCCCC(=O)O)[C@H]2O)N1C(=O)OCC (racemic) | inactive | inactive | inactive | inactive | 0% | 21% |  |  |  |  |  |  |  | 
C=CCO[C@@H]1[C@@H](CCCCCCC(=O)O)[C@@H]2C[C@@H]1N(C(=O)OCC)N2C(=O)OCC (racemic) | inactive | inactive | inactive | inactive | 0% | 88% | 0% | 100% | 36 µM |  |  |  |  | 
CCCCCC(O)CO[C@@H]1[C@@H](CCCCCCC(=O)O)[C@@H]2C[C@@H]1N=N2 (mixture of isomers) | inactive | inactive | inactive | inactive | 100% | 100% | 0% | 100% | 5.5 µM | 1 µM | Active | 27 nmol | 31 µM | 0 nmol
CCCCCC(O)CO[C@@H]1[C@@H](CCCCCCC(=O)O)[C@@H]2C[C@@H]1N(C(=O)OCC)N2C(=O)OCC (mixture of isomers) | inactive | inactive | inactive | inactive | 0% | 20% |  |  |  |  |  |  |  | 
C=CCO[C@@H]1[C@@H](CCCCCCC(=O)O)[C@@H]2C[C@@H]1N=N2 (racemic) | inactive | inactive | inactive | inactive | 0% | 20% |  |  |  |  |  |  |  | 
